From ChEMBL document CHEMBL1129428 (J Med Chem, 1996)

What was measured:
Rattus norvegicus [1] = test: Compound was tested for anticonvulsant activity after Oral Administration into Rats by using MES screen test after 4h,dose 30 mg/kg; number of rats out of four which were protected; assay type: functional
In short: (§1)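 Rats received the compound orally. […] Rats were tested in the MES screen at 0.25, 0.5, 1, 2 and 4 h. Each value is the number of rats protected out of 4. The test followed NINDS procedures.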

Rattus norvegicus [2] = test: Compound was tested for anticonvulsant activity after Oral Administration into Rats by using MES screen test after 0.25h,dose 30 mg/kg; No activity was demonstarted; assay type: functional, organism-based; design: dose 30 mg/kg; in short: as §1
Rattus norvegicus [3] = test: Compound was tested for anticonvulsant activity after Oral Administration into Rats by using MES screen test after 2h,dose 30 mg/kg; number of rats out of four which were protected; assay type: functional; in short: as §1
Rattus norvegicus [4] = test: Compound was tested for anticonvulsant activity after Oral Administration into Rats by using MES screen test after 0.5h,dose 30 mg/kg; No activity was demonstarted; assay type: functional, organism-based; design: dose 30 mg/kg; in short: as §1
Rattus norvegicus [5] = test: Compound was tested for anticonvulsant activity after Oral Administration into Rats by using MES screen test after 1h,dose 30 mg/kg; number of rats out of four which were protected; assay type: functional; in short: as §1
Mus musculus [6] = test: Anticonvulsant activity after intraperitoneal injection into mice by using MES screen test after 0.5 hr; assay type: functional
Mus musculus [7] = test: Anticonvulsant activity after intraperitoneal injection into mice measured in a maximal electroshock scree (MES) screen; assay type: functional
Mus musculus [8] = test: Anticonvulsant activity after intraperitoneal injection into mice by using scPTZ screen after 0.5 hr; assay type: functional
Mus musculus [9] = test: Anticonvulsant activity after intraperitoneal injection into mice by using scPTZ screen test after 4 hr; assay type: functional
Mus musculus [10] = test: Toxicity after intraperitoneal injection into mice by using toxicity screen test after 0.5 hr; assay type: organism-based; conditions: in vivo, ip
In short: (§2)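 Mice injected intraperitoneally at 30, 100 and 300 mg/kg and examined 0.5 and 4 h afterwards. Each entry is the minimum dose giving activity (MES protection, scPTZ protection, or rotorod failure for neurotoxicity) in half or more of the mice. Activity is called absent if nothing occurs at 300 mg/kg.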

Mus musculus [11] = test: Compound was tested for toxicity after intraperitoneal injection into mice by using toxicity screen test after 4 hr; assay type: organism-based; conditions: in vivo, ip; in short: as §2
Rattus norvegicus [12] = test: Compound was tested for anticonvulsant activity after Oral Administration into Rats by using MES screen test after 0.25h,dose 12.5 mg/kg; No activity was demonstarted; assay type: functional, organism-based; design: dose 12.5 mg/kg; in short: as §1
Rattus norvegicus [13] = test: Compound was tested for anticonvulsant activity after Oral Administration into Rats by using MES screen test after 4h,dose 12.5 mg/kg; number of rats out of four which were protected; assay type: functional; in short: as §1
Rattus norvegicus [14] = test: Compound was tested for anticonvulsant activity after Oral Administration into Rats by using MES screen test after 0.5h,dose 12.5 mg/kg; No activity was demonstarted; assay type: functional, organism-based; design: dose 12.5 mg/kg; in short: as §1
Rattus norvegicus [15] = test: Compound was tested for anticonvulsant activity after Oral Administration into Rats by using MES screen test after 1h,dose 12.5 mg/kg; No activity was demonstarted; assay type: functional, organism-based; design: dose 12.5 mg/kg; in short: as §1
Rattus norvegicus [16] = test: Compound was tested for anticonvulsant activity after Oral Administration into rat by using MES screen test after 4 hr; assay type: functional
In short: (§3)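 Rats dosed orally, typically at 50 mg/kg first, then mostly 12.5 mg/kg (some compounds at 30 mg/kg), and tested by maximal electroshock. Four rats per compound, scored at 0.25, 0.5, 1, 2 and 4 h as the number of rats protected out of 4.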

[17] = Compound was tested for toxicity after oral administration in rat by using neurotoxicity screen test after 2 hr; assay type: organism-based; conditions: in vivo
In short: (§4)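 Rat neurotoxicity after oral dosing, observed at 0.25, 0.5, 1, 2, 4, 6, 8 and 24 h (8 h omitted for one compound).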

Rattus norvegicus [18] = test: Compound was tested for anticonvulsant activity after Oral Administration into Rats by using MES screen test after 2h,dose 12.5 mg/kg; No activity was demonstarted; assay type: functional, organism-based; design: dose 12.5 mg/kg; in short: as §1
[19] = Protection index = TD50/ED50 (MES); assay type: ADME, organism-based; conditions: rat, in vivo; read-out: PI
[20] = Partition coefficient (logP); assay type: physicochemical; conditions: octanol/water
In short: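 Partition between 1-octanol and buffer at pH 7.4, with solutions prepared in 1-octanol before buffer is added. Quantified by UV, using λmax and ε values measured in 1-octanol.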

Rattus norvegicus [21] = test: Compound was tested for anticonvulsant activity after Oral Administration into Rats by using MES screen test after 4h,dose 50 mg/kg; number of rats out of four which were protected; assay type: functional; in short: as §1
Rattus norvegicus [22] = test: Compound was tested for anticonvulsant activity after Oral Administration into Rats by using MES screen test after 2h,dose 50 mg/kg; number of rats out of four which were protected; assay type: functional; in short: as §1
Rattus norvegicus [23] = test: Compound was tested for anticonvulsant activity after Oral Administration into Rats by using MES screen test after 0.25h,dose 50 mg/kg; No activity was demonstarted; assay type: functional, organism-based; design: dose 50 mg/kg; in short: as §1
Rattus norvegicus [24] = test: Compound was tested for anticonvulsant activity after Oral Administration into Rats by using MES screen test after 0.5h,dose 50 mg/kg; number of rats out of four which were protected.; assay type: functional; in short: as §1
Rattus norvegicus [25] = test: Compound was tested for anticonvulsant activity after Oral Administration into Rats by using MES screen test after 1h,dose 50 mg/kg; number of rats out of four which were protected; assay type: functional; in short: as §1
Mus musculus [26] = test: Compound was tested for anticonvulsant activity after intraperitoneal injection into mice by using MES screen test after 1 hr; assay type: functional; conditions: ip
In short: (§5)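 Quantitative intraperitoneal mouse testing in the MES, scPTZ or rotorod neurotoxicity screens at the peak time given for each compound (0.25–2 h). ED50 or TD50 reported in mg/kg with 95% CI and slope (SE).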

[27] = Compound was tested for toxicity after intraperitoneal injection into mice by using neurotoxicity screen test after 2 hr; assay type: organism-based; conditions: mouse, in vivo, ip; in short: as §5
[28] = Compound was tested for toxicity after oral administration in rat by using neurotoxicity screen test after 0.25-24 hr; assay type: organism-based; conditions: in vivo; in short: as §4
Mus musculus [29] = test: Compound was tested for anticonvulsant activity after intraperitoneal injection into mice by using scPTZ screen test after 1 hr; assay type: functional; conditions: ip; in short: as §5
Mus musculus [30] = test: Compound was tested for anticonvulsant activity after intraperitoneal injection into mice by using MES screen test after 0.5 hr; assay type: functional; conditions: ip; in short: as §2
Mus musculus [31] = test: Compound was tested for anticonvulsant activity after intraperitoneal injection into mice by using scPTZ screen test after 0.5 hr; assay type: functional; conditions: ip; in short: as §2
[32] = Compound was tested for toxicity after intraperitoneal injection into mice by using neurotoxicity screen test after 1 hr; assay type: organism-based; conditions: mouse, in vivo, ip; in short: as §5
Rattus norvegicus [33] = test: Compound was tested for anticonvulsant activity after Oral Administration into Rats by using MES screen test after 0.25h,dose 12.5 mg/kg; number of rats out of four which were protected; assay type: functional; in short: as §1
Rattus norvegicus [34] = test: Anticonvulsant activity after oral administration into rats; assay type: functional; design: concentration or dose not given beside the values
Rattus norvegicus [35] = test: Compound was tested for anticonvulsant activity after Oral Administration into Rats by using MES screen test after 1h,dose 12.5 mg/kg; number of rats out of four which were protected; assay type: functional; in short: as §1
Rattus norvegicus [36] = test: Compound was tested for anticonvulsant activity after Oral Administration into Rats by using MES screen test after 2h,dose 12.5 mg/kg; number of rats out of four which were protected; assay type: functional; in short: as §1
[37] = Protection index = TD50/ED50 (MES); conditions: mouse, in vivo; read-out: PI
[38] = Compound was tested for toxicity after intraperitoneal injection into mice by using neurotoxicity screen test after 4 hr; assay type: organism-based; conditions: mouse, in vivo, ip; in short: as §2
Rattus norvegicus [39] = test: Compound was tested for anticonvulsant activity after Oral Administration into rat by using MES screen test after 2 hr; assay type: functional; in short: as §3
[40] = Protection index = TD50/ED50; assay type: ADME; conditions: read-out: PI
Rattus norvegicus [41] = test: Compound was tested for anticonvulsant activity after Oral Administration into Rats by using MES screen test after 0.5h,dose 50 mg/kg; No activity was demonstarted; assay type: functional, organism-based; design: dose 50 mg/kg; in short: as §1

With NC(=O)N/N=C\c1ccccc1Oc1ccc(F)cc1 the Activity (Rattus norvegicus [1]) was 1, the Activity (Rattus norvegicus [2]) was “No activity” and the Activity (Rattus norvegicus [3]) was 2. For the same molecule, the Activity (Rattus norvegicus [4]) was “No activity” and the Activity (Rattus norvegicus [5]) was 1.
For CCCCOc1ccc(Oc2ccc(/C=N/NC(N)=O)cc2)cc1, the Dose (Mus musculus [6]) was 300 mg/kg, the Dose (Mus musculus [7]) was 100 mg/kg and the Dose (Mus musculus [8]) was 300 mg/kg. It also gave a Dose (Mus musculus [9]) of 300 mg/kg, a Dose (Mus musculus [10]) of 300 mg/kg and a Dose (Mus musculus [11]) of 300 mg/kg. For the same molecule, the Activity (Rattus norvegicus [12]) was “No activity”, the Activity (Rattus norvegicus [13]) was 2 and the Activity (Rattus norvegicus [14]) was “No activity”. For the same molecule, the Activity (Rattus norvegicus [15]) was “No activity”, the ED50 (Rattus norvegicus [16]) was 45.8 mg/kg and the TD50 at 2 h [17] was > 100 mg/kg. For the same molecule, the Activity (Rattus norvegicus [18]) was “No activity” and the selectivity ratio [19] was > 2.18.
In the case of COc1ccc(Oc2ccc(/C=N/NC(N)=O)cc2)cc1, the logP [20] was 1.29, the Dose (Mus musculus [6]) was 100 mg/kg and the Dose (Mus musculus [7]) was 100 mg/kg. The Dose (Mus musculus [11]) was 300 mg/kg, the Activity (Rattus norvegicus [21]) was 4 and the Activity (Rattus norvegicus [22]) was 4. For the same molecule, the Activity (Rattus norvegicus [23]) was “No activity”, the Activity (Rattus norvegicus [24]) was 4 and the Activity (Rattus norvegicus [25]) was 4.
NC(=O)N/N=C/c1ccc(Sc2ccccc2)cc1 showed a Dose (Mus musculus [6]) of 30 mg/kg, a Dose (Mus musculus [7]) of 30 mg/kg and a Dose (Mus musculus [11]) of 300 mg/kg. The ED50 (Mus musculus [26]) was 15.6 mg/kg, the TD50 at 2 h [27] was 181 mg/kg and the Activity (Rattus norvegicus [21]) was 4. For the same molecule, the Activity (Rattus norvegicus [22]) was 4, the Activity (Rattus norvegicus [23]) was “No activity” and the Activity (Rattus norvegicus [24]) was 4. The Activity (Rattus norvegicus [25]) was 4, the ED50 (Rattus norvegicus [16]) was 4.29 mg/kg and the TD50 [28] was > 496 mg/kg. For the same molecule, the ED50 (Mus musculus [29]) was > 46 mg/kg.
Molecule NC(=O)N/N=C\c1ccc(OS(=O)(=O)c2ccccc2)cc1 has a Dose (Mus musculus [6]) of 30 mg/kg, a Dose (Mus musculus [7]) of 30 mg/kg and a Dose (Mus musculus [8]) of 30 mg/kg. For the same molecule, the Dose (Mus musculus [10]) was 300 mg/kg, the Dose (Mus musculus [11]) was 300 mg/kg and the ED50 (Mus musculus [30]) was 25.3 mg/kg. The ED50 (Mus musculus [31]) was > 100 mg/kg, the TD50 at 1 h [32] was 113 mg/kg and the Activity (Rattus norvegicus [13]) was 3. For the same molecule, the Activity (Rattus norvegicus [33]) was 1, the Activity (Rattus norvegicus [34]) was 2 and the Activity (Rattus norvegicus [35]) was 2. For the same molecule, the Activity (Rattus norvegicus [36]) was 4 and the selectivity ratio [37] was 4.47.
With CCCc1ccc(Oc2ccc(/C=N/NC(N)=O)cc2)cc1 the Dose (Mus musculus [6]) was 100 mg/kg, the Dose (Mus musculus [7]) was 100 mg/kg and the Dose (Mus musculus [8]) was 300 mg/kg. The Dose (Mus musculus [11]) was 300 mg/kg, the ED50 (Mus musculus [26]) was 11 mg/kg and the TD50 at 4 h [38] was 243 mg/kg. The Activity (Rattus norvegicus [12]) was “No activity”, the Activity (Rattus norvegicus [13]) was 2 and the Activity (Rattus norvegicus [34]) was 1. The Activity (Rattus norvegicus [35]) was 2, the ED50 (Rattus norvegicus [39]) was 2.63 mg/kg and the TD50 [28] was > 500 mg/kg. It also gave a selectivity ratio [40] of 3.05, an ED50 (Mus musculus [29]) of 79.6 mg/kg and an Activity (Rattus norvegicus [36]) of 4.
In the case of NC(=O)N/N=C\c1ccccc1Oc1ccccc1, the Activity (Rattus norvegicus [21]) was 1, the Activity (Rattus norvegicus [22]) was 1 and the Activity (Rattus norvegicus [23]) was “No activity”. The Activity (Rattus norvegicus [41]) was “No activity” and the Activity (Rattus norvegicus [25]) was 2.
